The values that follow come from ChEMBL document CHEMBL4825680, “Structure-based discovery of potent and selective small-molecule inhibitors targeting signal transducer and activator of transcription 3 (STAT3)” (Eur J Med Chem, 2021).

One assay has as its system MDA-MB-468. As to the kind of experiment: Effect on total STAT3 level in human MDA-MB-468 cells at 0.3 to 3 uM measured after 3 hrs by Western blot analysis. Type of assay: functional, cell-based. The note with it: dose 0.3-3 µM. An outline of the steps:
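Breast cancer cells were treated with vehicle (0.1% DMSO) or compound, then lysed in RIPA with PMSF and phosphatase inhibitors. 20–50 μg protein was run on 8 or 12% SDS-PAGE, blotted to PVDF, blocked in 5% BSA, probed with primary antibodies overnight at 4 °C, then HRP secondaries, with ECL detection.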
For orientation: Immunoblotting shows a protein as a band on a membrane.

Assay [1] deals with T1, Signal transducer and activator of transcription 1-alpha/beta (Homo sapiens) (UniProt P42224).
T1 sequence (whole entry): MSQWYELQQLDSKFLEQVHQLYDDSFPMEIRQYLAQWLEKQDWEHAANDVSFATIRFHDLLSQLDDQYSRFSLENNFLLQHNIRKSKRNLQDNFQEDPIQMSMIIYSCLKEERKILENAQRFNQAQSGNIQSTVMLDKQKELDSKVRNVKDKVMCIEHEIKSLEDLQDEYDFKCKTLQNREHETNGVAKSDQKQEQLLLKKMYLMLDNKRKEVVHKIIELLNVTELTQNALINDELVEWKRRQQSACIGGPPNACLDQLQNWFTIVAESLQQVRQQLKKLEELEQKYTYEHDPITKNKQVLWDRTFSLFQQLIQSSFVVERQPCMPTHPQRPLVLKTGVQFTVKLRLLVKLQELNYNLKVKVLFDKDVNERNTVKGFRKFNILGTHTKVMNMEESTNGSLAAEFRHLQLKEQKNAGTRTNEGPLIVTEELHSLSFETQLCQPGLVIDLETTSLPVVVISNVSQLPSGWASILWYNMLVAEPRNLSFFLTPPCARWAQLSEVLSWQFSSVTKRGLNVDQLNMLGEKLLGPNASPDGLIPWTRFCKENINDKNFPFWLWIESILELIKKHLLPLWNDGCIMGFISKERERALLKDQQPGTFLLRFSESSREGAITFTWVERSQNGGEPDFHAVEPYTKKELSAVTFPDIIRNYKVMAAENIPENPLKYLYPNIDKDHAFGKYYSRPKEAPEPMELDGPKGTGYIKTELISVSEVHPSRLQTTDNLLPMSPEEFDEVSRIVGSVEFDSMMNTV
The assay is described as follows: Inhibition of STAT1 phosphorylation at Y701 residue in human MDA-MB-231 cells at 0.3 to 3 uM after 3 hrs by Western blotting analysis. In kind it is cell-based. As to conditions: dose 0.3-3 µM.

Assay [2] in a line: Antitumor activity against patient-derived breast cancer cells xenografted in NOD/SCID mouse assessed as tumor growth inhibition at 5 mg/kg, iv administered once daily for 20 days. The note with it: Homo sapiens, Breast cancer cell line, 480 h, time 20 day, read-out: TGI. Type of assay: functional.

Active and inactive are the calls of the source. The rule behind the calls is not given here.

With `O=C(Cc1c(-c2ccccc2)nc2ccccn12)Nc1ccc2c(c1)S(=O)(=O)C=C2`, the result in the assay with MDA-MB-468 was inactive. In assay [1], the inhibition result was “inactive”. The inhibition in vivo at 5 mg/kg in assay [2] was found to be 32.7%.
